Assay results published in publication PMC7992179 (ACS Omega, 2021).
Values joined by “and” are separate entries in the source; they are usually repeats but may differ in a detail not shown here. Equal entries are not always repeated.

Key:
PTZ-induced convulsions = PTZ-induced convulsions in mice; assay type: in vivo; conditions: for average duration of seizure / latency time / seizure score / mortality: 5 mg/kg i.p., PTZ 70 mg/kg i.p., n = 10; for average duration of seizure / latency time / seizure score: mean ± SEM; for enhancement of latency time of PTZ-induced seizures compared with the standard LTG drug: vs LTG
Procedure, shortened: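 Overnight-fasted albino mice (n = 10 per group) received test compound at 5 mg/kg i.p., suspended in carboxymethylcellulose and sonicated. Controls were vehicle, PTZ alone and lamotrigine (dose-finding at 1–5 mg/kg). Clonic seizures were induced with PTZ 70 mg/kg i.p. Recorded: latency, convulsion duration, number of convulsions, protection, and a 0–6 seizure score (6 = death). Mean ± SEM; one-way ANOVA with Dunnett's test versus the PTZ group.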

[1] = test system: motor coordination on rotating rod; assay: Neurotoxicity / minimal motor impairment, rotating rod; assay type: in vivo; conditions: rod observed 5 min, mean ± SEM, 10 mice
Procedure, shortened: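 White albino mice of either sex, 8–10 weeks, 25–35 g, were trained on a rotating rod (2.5 cm diameter, 25 cm high). After i.p. dosing (10, 30 or 50 mg/kg), motor coordination was scored over 5 min at 30 min and 4 h. Neurotoxicity meant failure to stay on the rod for 1 min. 10 mice per group; mean ± SEM.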

MCF-7 cell line = assay: MTT cytotoxicity assay in MCF-7 cells; assay type: cell-based, human; conditions: for % inhibition/stimulation: conc. 30 μM
Procedure, shortened: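 MCF-7 cells grown in Eagle's MEM with 10% FBS, 1% penicillin/streptomycin, 0.1 mM non-essential amino acids, 10 μg/mL insulin and 1 mM sodium pyruvate at 37 °C, 5% CO2. Trypsin/EDTA-harvested cells were seeded at 6 × 10^4 cells/mL and incubated overnight. Test compound (1–30 μM, or a fixed 30 μM screen against doxorubicin) was applied for 48 h. MTT 0.5 mg/mL for 4 h, DMSO, A570; % inhibition and IC50.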

Compound | average duration of seizure (PTZ-induced convulsions) | latency time (PTZ-induced convulsions) | seizure score (PTZ-induced convulsions) | mortality (PTZ-induced convulsions) | enhancement of latency time of PTZ-induced seizures compared with the standard LTG drug (PTZ-induced convulsions; 5 mg/kg) | time on Rod ([1]; dose 10 mg/kg i.p.) | time on Rod ([1]; dose 30 mg/kg i.p.) | time on Rod ([1]; dose 50 mg/kg i.p.) | IC50 ± SD (MCF-7 cell line; MCF-7, 1–30 μM, 48 h, MTT) | % inhibition/stimulation (MCF-7 cell line; 48 h, MTT) | protection against PTZ-induced convulsions (PTZ-induced convulsions; dose of 5 mg/kg) | IC50 (MCF-7 cell line; read-out: IC50 ± SD, MCF-7, 1–30 μM, 48 h, MTT) | time on Rod ([1]; dose 50 mg/kg i.p., 50 mg/kg) | latency time (PTZ-induced convulsions; listed as LTG control) | decrease in the time duration of convulsions as compared to PTZ (negative control) (PTZ-induced convulsions; 5 mg/kg, vs PTZ negative control) | mice protected from clonic convulsions (PTZ-induced convulsions; LTG monotherapy 5 mg/kg) | highest nonprotective dose in the PTZ model (PTZ-induced convulsions; monotherapy, doses 1-5 mg/kg tested against clonic convulsions) | time on Rod ([1]; dose 10 mg/kg i.p., 10 mg/kg) | time on Rod ([1]; dose 30 mg/kg i.p., 30 mg/kg) | inhibition at 30 µM (MCF-7 cell line; Homo sapiens, MCF7, 48 h, read-out: % inhibition/stimulation)
2,2′-{[6-(2,3-Dichlorophenyl)-1,2,4-Triazine-3,5-Diyl]bis[azanylylidene(E)methanylylidene]}diphenol Zinc Chloride Coordinate Complex [4b] | 81.5 ± 2.1 s | 240.0 ± 10.3 s | 10.0 ± 6.5 counts | 0.0 counts | 13% | 105.0 ± 98.5 s | 80.6 ± 78.6 s | 54.26 ± 42.3 s | inactive | 0.00% | – | – | – | – | – | – | – | – | – | –
2,2′-{[6-(2,3-Dichlorophenyl)-1,2,4-triazine-3,5-diyl]bis[azanylylidene(E)methanylylidene]}diphenol Copper Acetate Coordinate Complex [5b] | 97.5 ± 28.3 s | 250.0 ± 88.3 s | 11.0 ± 2.4 counts | 1 counts | 18% | 116.7 ± 94.3 s | 100.0 ± 86.3 s | 75.83 ± 54.3 s | inactive | 0.00% | 90% | – | – | – | – | – | – | – | – | –
2,2′-{[6-(2,3-Dichlorophenyl)-1,2,4-triazine-3,5-diyl]bis[azanylylidene(E)methanylylidene]}diphenol Dibutyl Tin Dichloride Coordinate Complex [7b] | 99 ± 7.1 s | 190.0 ± 70.1 s | 12.0 ± 1.5 counts | 0.0 counts | – | 80.0 ± 27.6 s | 68.9 ± 25.7 s | 45.64 ± 19.3 s | inactive | 0.00% | – | – | – | – | – | – | – | – | – | –
2,2′-{[6-(2,3-Dichlorophenyl)-1,2,4-triazine-3,5-diyl]bis[azanylylidene(E)methanylylidene]}diphenol Silver Nitrate Coordinate Complex [6b] | 95 ± 10.5 s | 330.0 ± 67.8 s | 12.0 ± 1.8 counts | 0.0 counts | 56% | 153.3 ± 92.7 s | 146.3 ± 90.9 s | 130.0 ± 91.7 s | – | 101.2% | – | 11.9 ± 0.27 µM | – | – | – | – | – | – | – | –
4-{[(3-{(E)-[(4-Hydroxy-3-methoxyphenyl)methylidene]amino}-6-(2,3-dichlorophenyl)-1,2,4-triazin-5-yl)imino]methyl}-2-methoxyphenol Copper Acetate Coordinate Complex [5c] | 115 ± 10.0 s | 230.0 ± 70.1 s | 10.0 ± 2.6 counts | 0.0 counts | 8% | 121.7 ± 98.3 s | 90.0 ± 85.6 s | 75.64 ± 52.7 s | inactive | 0.00% | – | – | – | – | – | – | – | – | – | –
4-{[(3-{(E)-[(4-Hydroxy-3-methoxyphenyl)methylidene]amino}-6-(2,3-dichlorophenyl)-1,2,4-triazin-5-yl)imino]methyl}-2-methoxyphenol Dibutyl Tin Dichloride Coordinate Complex [7c] | 125 ± 15.3 s | 160.0 ± 49.0 s | 11.0 ± 1.6 counts | 0.0 counts | – | 190.0 ± 74.6 s | 167.4 ± 89.8 s | – | inactive | 0.00% | – | – | 140.5 ± 94.9 s and 140.5 ± 94.0 s | – | – | – | – | – | – | –
4-{[(3-{(E)-[(4-Hydroxy-3-methoxyphenyl)methylidene]amino}-6-(2,3-dichlorophenyl)-1,2,4-triazin-5-yl)imino]methyl}-2-methoxyphenol Zinc Chloride Coordinate Complex [4c] | 81.5 ± 1.5 s | 250.0 ± 10.3 s | 14.0 ± 3.7 counts | 0.0 counts | 18% | 80.0 ± 75.3 s | 50.6 ± 42.5 s | 30.65 ± 25.7 s | inactive | 0.00% | – | – | – | – | – | – | – | – | – | –
Oc1ccccc1/C=N/c1nnc(-c2cccc(Cl)c2Cl)c(/N=C/c2ccccc2O)n1 [3b, 2,2′-{[6-(2,3-Dichlorophenyl)-1,2,4-triazine-3,5-diyl]bis[azanylylidene(E)methanylylidene]}diphenol] | – | – | – | – | – | 110.8 ± 98.6 s | 90.5 ± 82.3 s | 65.97 ± 54.9 s | – | – | – | – | – | – | – | – | – | – | – | –
COc1cc(C=Nc2nc(/N=C/c3ccc(O)c(OC)c3)nnc2-c2cccc(Cl)c2Cl)ccc1O [3c, 4-{[(3-{(E)-[(4-Hydroxy-3-methoxyphenyl)methylidene]amino}-6-(2,3-dichlorophenyl)-1,2,4-triazin-5-yl)imino]methyl}-2-methoxyphenol] | – | – | – | – | – | 140.7 ± 92.4 s | 126.4 ± 88.0 s | 100.0 ± 82.3 s | – | – | – | – | – | – | – | – | – | – | – | –
Nc1nnc(-c2cccc(Cl)c2Cl)c(N)n1 [LTG, 3,5-diamino-6-(2,3-dichlorophenyl)-1,2,4-triazine, reference compound] | 90 ± 3.5 s | ~212 s | 11.0 ± 2.3 counts | 0.0 counts | – | 290.0 ± 16.7 s | 245.8 ± 15.4 s | 200.7 ± 13.7 s | – | – | – | – | – | 211.7 ± 98.1 s | 42% | 6% | 5 mg/kg | – | – | –
C1CCc2nnnn2CC1 [PTZ, pentylenetetrazole, reference compound] | – | – | – | – | – | – | – | – | – | – | – | – | 7.7 ± 2.4 s | – | – | – | – | 16.67 ± 8.165 s | 10.46 ± 1.654 s | –
COc1cccc2c1C(=O)c1c(O)c3c(c(O)c1C2=O)C[C@@](O)(C(=O)CO)C[C@@H]3O[C@H]1C[C@H](N)[C@H](O)[C@H](C)O1 [doxorubicin (DOX), doxorubicin, reference compound] | – | – | – | – | – | – | – | – | – | – | – | – | – | – | – | – | – | – | – | 101%
(1E,2Z)-N-[6-(2,3-Dichlorophenyl)-5-{(E)-[(2E)-3-phenylprop-2-en-1-ylidene]amino}-1,2,4-triazin-3-yl]prop-2-en-1-imine Copper Acetate Coordinate Complex [5a] | 81.5 ± 2.1 s | 170.0 ± 45.2 s | 11.0 ± 1.9 counts | 0.0 counts | – | 76.7 ± 19.7 s | 55.9 ± 12.9 s | 40.9 ± 10.7 s | inactive | 0.00% | – | – | – | – | – | – | – | – | – | –
